One test concerns the target T1, Myeloperoxidase (Homo sapiens, UniProt P05164).
T1 sequence (P05164 whole entry): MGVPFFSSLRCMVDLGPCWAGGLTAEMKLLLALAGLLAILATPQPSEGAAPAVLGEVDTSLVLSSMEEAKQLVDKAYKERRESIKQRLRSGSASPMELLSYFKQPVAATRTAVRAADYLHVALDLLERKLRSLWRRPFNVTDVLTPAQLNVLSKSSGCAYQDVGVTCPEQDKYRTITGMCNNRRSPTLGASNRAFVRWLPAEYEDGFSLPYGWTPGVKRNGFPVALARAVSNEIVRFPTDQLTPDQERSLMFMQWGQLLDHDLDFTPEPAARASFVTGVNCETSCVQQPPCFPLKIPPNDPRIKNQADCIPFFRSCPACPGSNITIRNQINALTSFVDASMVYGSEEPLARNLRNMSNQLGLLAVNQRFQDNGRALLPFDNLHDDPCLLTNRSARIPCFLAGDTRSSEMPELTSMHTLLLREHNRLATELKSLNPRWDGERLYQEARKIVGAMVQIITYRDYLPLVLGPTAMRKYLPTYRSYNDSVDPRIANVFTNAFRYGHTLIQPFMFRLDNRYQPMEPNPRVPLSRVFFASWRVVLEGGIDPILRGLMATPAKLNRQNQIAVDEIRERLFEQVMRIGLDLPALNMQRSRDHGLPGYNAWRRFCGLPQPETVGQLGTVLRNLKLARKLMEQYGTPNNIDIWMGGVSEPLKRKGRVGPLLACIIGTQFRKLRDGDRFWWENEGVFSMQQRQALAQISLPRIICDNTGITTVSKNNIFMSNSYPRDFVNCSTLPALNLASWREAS
Put plainly: Inhibition of MPO in human neutrophils assessed as reduction in PMA-stimulated HOCl production incubated for 3 mins and measured for 25 mins by luminol reagent based luminescence assay. A digest of the protocol: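 Neutrophils from healthy donors isolated by dextran sedimentation then Ficoll-Paque, resuspended in HBSS; 1.106 cells/mL stimulated with 100 nM PMA; inhibitor 22 μM down to 1 nM (1:3, 10 doses) in 10% ethanol/50% PEG/40% water, 3 min at rt; luminol 100 μM final, read 25 min at 37 °C; rate taken from initial linear region.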

Another test has as its target T2, Thyroid peroxidase (Homo sapiens, UniProt P07202).
T2 sequence (P07202 whole entry): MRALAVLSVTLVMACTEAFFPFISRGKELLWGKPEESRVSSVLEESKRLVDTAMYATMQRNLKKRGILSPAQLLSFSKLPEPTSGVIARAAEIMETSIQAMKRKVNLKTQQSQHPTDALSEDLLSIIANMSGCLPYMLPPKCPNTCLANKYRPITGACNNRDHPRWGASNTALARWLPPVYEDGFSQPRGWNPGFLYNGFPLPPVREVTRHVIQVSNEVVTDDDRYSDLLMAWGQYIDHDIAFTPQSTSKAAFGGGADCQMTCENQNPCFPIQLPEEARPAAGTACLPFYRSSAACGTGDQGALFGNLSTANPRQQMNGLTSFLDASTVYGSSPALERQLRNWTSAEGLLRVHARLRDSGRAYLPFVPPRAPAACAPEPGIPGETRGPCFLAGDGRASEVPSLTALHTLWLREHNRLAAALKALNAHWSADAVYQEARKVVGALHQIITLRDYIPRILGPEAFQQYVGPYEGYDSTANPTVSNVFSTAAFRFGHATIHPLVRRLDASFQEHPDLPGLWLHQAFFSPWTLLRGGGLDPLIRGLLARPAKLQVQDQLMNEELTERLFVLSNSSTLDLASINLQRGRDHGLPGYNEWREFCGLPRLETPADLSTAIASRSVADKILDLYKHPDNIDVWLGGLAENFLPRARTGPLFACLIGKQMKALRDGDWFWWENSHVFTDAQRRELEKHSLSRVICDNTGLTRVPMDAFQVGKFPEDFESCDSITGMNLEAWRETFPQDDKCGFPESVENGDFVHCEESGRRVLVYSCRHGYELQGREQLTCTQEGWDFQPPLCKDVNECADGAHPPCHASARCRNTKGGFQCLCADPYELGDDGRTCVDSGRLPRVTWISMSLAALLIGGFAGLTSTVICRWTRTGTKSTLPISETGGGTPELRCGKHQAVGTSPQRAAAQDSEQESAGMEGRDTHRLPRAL
Put plainly: Inhibition of recombinant human C-terminal His6-tagged TPO (15 to 839 residues) expressed in baculovirus infected insect cells assessed as reduction in H2O2-catalyzed 3,5-iodo tyrosine formation using 3-iodotyrosine and potassium iodide preincubated for 10 mins followed by 3,5-iodo tyrosine/potassium iodide/H2O2 addition and measured after 15 mins. A digest of the protocol:
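TPO residues 15–839 with C-terminal His6, baculovirus/T. ni expressed, purified by Ni affinity, anion exchange and size exclusion; 4.0 nM in 100 mM KPi pH 7.4, 10 min rt preincubation with inhibitor; then 400 μM KI/240 μM 3-iodotyrosine mix and 20 μM H2O2 (added solutions); 3,5-iodotyrosine formation monitored.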

Another test deals with T3, Eosinophil peroxidase (Homo sapiens, UniProt P11678).
T3 sequence (P11678 whole entry): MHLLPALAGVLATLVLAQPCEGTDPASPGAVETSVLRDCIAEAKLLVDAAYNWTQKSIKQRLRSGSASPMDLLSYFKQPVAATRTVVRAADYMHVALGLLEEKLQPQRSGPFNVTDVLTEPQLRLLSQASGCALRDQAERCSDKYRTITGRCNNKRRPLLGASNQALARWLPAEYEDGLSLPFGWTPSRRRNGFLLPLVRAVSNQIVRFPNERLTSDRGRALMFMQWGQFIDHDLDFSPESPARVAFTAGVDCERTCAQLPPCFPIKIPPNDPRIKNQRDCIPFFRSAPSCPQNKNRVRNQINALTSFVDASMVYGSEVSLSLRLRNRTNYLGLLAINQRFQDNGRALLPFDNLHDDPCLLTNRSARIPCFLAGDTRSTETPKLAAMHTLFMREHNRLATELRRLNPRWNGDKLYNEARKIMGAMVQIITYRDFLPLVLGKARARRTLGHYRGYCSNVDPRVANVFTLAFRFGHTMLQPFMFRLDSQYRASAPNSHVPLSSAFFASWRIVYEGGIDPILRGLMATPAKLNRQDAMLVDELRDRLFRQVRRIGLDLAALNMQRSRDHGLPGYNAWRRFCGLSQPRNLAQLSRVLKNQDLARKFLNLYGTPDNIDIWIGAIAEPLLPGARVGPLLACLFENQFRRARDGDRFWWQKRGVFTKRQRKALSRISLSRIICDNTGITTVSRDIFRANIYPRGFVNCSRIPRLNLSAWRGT
Put plainly: Inhibition of eosinophil peroxidase (unknown origin)assessed as reduction in H2O2-catalyzed 3-bromo tyrosine formation using tyrosine and potassium bromide preincubated for 10 mins followed by tyrosine/potassium bromide/H2O2 addition and measured after 15 mins by RP-UPLC analysis. In short, it runs like this:
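Commercial EPX, purity ≥98%, 0.6 μM, in 100 mM KPi pH 7.4, preincubated with inhibitor 10 min at rt; then 400 μM tyrosine/1200 μM KBr mix, followed by 20 μM H2O2 (added solutions); 3-bromotyrosine quantified by reversed-phase LC, column 60 °C, MeOH/TFA gradient.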

For orientation: IC50 means the midpoint of a concentration-inhibition curve. Turning to `Nc1nc(OCc2ccccc2)c2[nH]nnc2n1`, the 50% inhibitory concentration (IC50) at Myeloperoxidase is 5000 nM; at Thyroid peroxidase it was greater than 30000 nM; at Eosinophil peroxidase, 15 nM.
Taken in the same sequence, the figures for `Nc1ccc(Oc2cc(Cl)c(Cl)cc2Cl)cn1` were 1700 nM, 6000 nM and 160 nM.
